Results published in ChEMBL document CHEMBL1140185, “Conjugated chitosan as a novel platform for oral delivery of paclitaxel” (J Med Chem, 2008).
In brackets after ≈: the same amount, converted by molar mass.

Tests used:
SK-OV-3 = assay: Anticancer activity against human SKOV3 cells by MTT assay; format: functional, cell-based
NCI-H358 [1] = assay: Antitumor activity against human NCI-H358 cells xenografted NCR nu/nu mouse assessed as suppression of tumor growth at 10 mg/kg, iv; format: functional
Summary of the method: (§1)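 Female athymic NCR nu/nu mice (20-25 g), inoculated sc with about 6 × 10^6 NCI-H358 cells. Dosing began at tumors ≥150 mm3: 10 mg/kg/day formulated PTX iv, or conjugate po, every other day for six doses. Saline and LMWC controls. Caliper volumes taken as (1/2)(L × W2), and body weight tracked. n = 8-12; Student's t-test.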

[2] = Half life in ICR mouse at 10 mg/kg, iv; format: ADME, organism-based; design: dose 10 mg/kg, route intravenous; conditions: in vivo
Summary of the method: (§2)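 ICR mice (25-30 g). IV arm: 10 mg/kg PTX in cremophor EL/ethanol via tail vein. Oral arm: 5 or 10 mg PTX-equivalent/kg conjugate in 10% DMSO by gavage after a 12 h fast. Retro-orbital blood taken into sodium citrate and spun 800g for 20 min. Plasma extracted with ethyl acetate; free PTX measured by HPLC. Oral bioavailability is relative to 10 mg/kg IV. n = 5.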

[3] = AUC (0 to 48 hrs) in ICR mouse at 10 mg/kg, iv; format: ADME, organism-based; design: time < 48 hr, dose 10 mg/kg, route intravenous; conditions: plasma; summary of the method: as §2
Mus musculus [4] = assay: Bioavailability in ICR mouse at 10 mg/kg, iv; format: ADME, organism-based; conditions: in vivo; summary of the method: as §2
[5] = Oral bioavailability in cyclosporine A pretreated ICR mouse; format: ADME, organism-based; conditions: in vivo, in the assay text read “in ICR mouse” for “in cyclosporine A pretreated ICR mouse”
Summary of the method: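 ICR mice (25-30 g) fasted 12 h, then gavaged with PTX or conjugate (PTX-equivalent). The oral solution included 15 mg/kg cyclosporine A where given. Retro-orbital blood spun at 3000g for 20 min; plasma PTX measured by HPLC. n = 4-5.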

[6] = Drug uptake in tumor of iv dosed C57BL/6 mouse bearing mouse B16F10 cells after 30 mins; format: ADME, organism-based, C57BL6, Neoplasm, B16-F10; conditions: in vivo, 0.5 h
NCI-H358 [7] = assay: Anticancer activity against human NCI-H358 cells by MTT assay; format: functional, cell-based
MDA-MB-231 = assay: Anticancer activity against human MDA-MB-231 cells by MTT assay
Mus musculus [8] = assay: Toxicity in human NCI-H358 cells xenografted NCR nu/nu mouse assessed as decrease in body weight at 10 mg/kg, iv; format: organism-based; design: dose 10 mg/kg, route intravenous; conditions: in vivo; summary of the method: as §1

`CC(=O)O[C@H]1C(=O)[C@@]2(C)[C@H]([C@H](OC(=O)c3ccccc3)[C@]3(O)C[C@H](OC(=O)[C@H](O)[C@@H](NC(=O)c4ccccc4)c4ccccc4)C(C)=C1C3(C)C)[C@]1(OC(C)=O)CO[C@@H]1C[C@@H]2O` [PACLITAXEL] showed an IC50 (SK-OV-3) of 4 µg/mL (≈ 4.68 µM), an Activity (NCI-H358 [1]) of 80% and a half-life [2] of 33.6 min. For the same molecule, the AUC(0-t) at 48 h [3] was 35300 ng·h/mL, the F (Mus musculus [4]) was 100% and the bioavailability [5] was 0.23%. For the same molecule, the Drug uptake [6] was 0.5%, the IC50 (NCI-H358 [7]) was 3.8 µg/mL (≈ 4.45 µM) and the IC50 (MDA-MB-231) was 3.9 µg/mL (≈ 4.57 µM). The Activity (Mus musculus [8]) was “Toxic”.
